Legend:
[1] = target: Neuronal acetylcholine receptor subunit alpha-7 (Homo sapiens, UniProt P36544); experiment: Agonist activity at human recombinant alpha7 nAChR expressed in rat GH3 cells by calcium influx assay; type: functional, cell-based
How it was run: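 GH3 cells recombinantly expressing human α7 nAChR; agonist activity. Each compound run in duplicate. EC50 taken from individual 8-point concentration-response curves and expressed as pEC50, with Emax given in %.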

Homo sapiens [2] = species on record: Homo sapiens; experiment: Selectivity for human alpha3beta4 nAChR over human alpha7 nAChR
Homo sapiens [3] = species on record: Homo sapiens; experiment: Selectivity for human alpha4beta2 nAChR over human alpha7 nAChR
[4] = Metabolic stability in human liver microsomes assessed as hepatic extraction ratio; type: ADME, Microsome; conditions: read-out: Activity
How it was run: (§1)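 Compound incubated with mouse or human liver microsomes. In vitro hepatic extraction ratio reported as % compound depleted at the end of the experiment; half-life also given.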

Brain [5] = experiment: Drug level in DBA/2 mouse brain at 30 umol/kg, po after 4 hrs; type: ADME, organism-based; conditions: in vivo
How it was run: (§2)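 Mice (n = 6) dosed 30 µmol/kg po. Brain and plasma levels measured at 1 h and 4 h after dosing, reported as pmol/g.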

[6] = target: Neuronal acetylcholine receptor; alpha3/beta4 (Homo sapiens, UniProt P30926+P32297); experiment: Antagonist activity at human alpha3beta4 nAChR expressed in HEK293 cells by calcium influx assay; type: functional, cell-based
[7] = target: Acetylcholine receptor; alpha1/beta1/delta/gamma (Homo sapiens, UniProt P02708+P07510+P11230+Q07001); experiment: Antagonist activity at human alpha-1-beta-1-gamma-delta nAChR expressed in human TE671 cells by calcium influx assay; type: functional, cell-based, TE-671
Mus musculus [8] = experiment: Plasma concentration in DBA/2 mouse at 30 umol/kg, po after 1 hr; type: ADME, organism-based; conditions: in vivo; how it was run: as §2
Homo sapiens [9] = species on record: Homo sapiens; experiment: Selectivity for human 5HT3 receptor over human alpha7 nAChR
[10] = target: T1, 5-hydroxytryptamine receptor 3A (Homo sapiens, UniProt P46098); experiment: Antagonist activity at human 5HT3 receptor by calcium influx assay; type: functional
T1 sequence (P46098 whole entry): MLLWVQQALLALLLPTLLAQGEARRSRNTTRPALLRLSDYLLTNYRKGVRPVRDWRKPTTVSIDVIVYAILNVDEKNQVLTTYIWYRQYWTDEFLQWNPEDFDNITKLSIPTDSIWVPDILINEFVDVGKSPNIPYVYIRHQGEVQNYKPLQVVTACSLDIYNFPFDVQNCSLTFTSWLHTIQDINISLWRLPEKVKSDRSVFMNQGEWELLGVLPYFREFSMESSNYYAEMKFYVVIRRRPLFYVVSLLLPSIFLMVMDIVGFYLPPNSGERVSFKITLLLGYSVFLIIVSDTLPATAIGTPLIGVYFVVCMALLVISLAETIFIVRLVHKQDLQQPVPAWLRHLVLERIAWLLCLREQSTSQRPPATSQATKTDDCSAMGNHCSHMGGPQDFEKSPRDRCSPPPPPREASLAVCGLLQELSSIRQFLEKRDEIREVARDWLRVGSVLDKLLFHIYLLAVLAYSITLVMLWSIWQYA

[11] = Metabolic stability in mouse liver microsomes assessed as hepatic extraction ratio; type: ADME, Microsome; conditions: read-out: Activity; how it was run: as §1
Homo sapiens [12] = species on record: Homo sapiens; experiment: Selectivity for human alpha-1-beta-1-gamma-delta nAChR over human alpha7 nAChR
Brain [13] = experiment: Drug level in DBA/2 mouse brain at 30 umol/kg, po after 1 hr; type: ADME, organism-based; conditions: in vivo; how it was run: as §2
[14] = target: Neuronal acetylcholine receptor; alpha4/beta2 (Homo sapiens, UniProt P17787+P43681); experiment: Antagonist activity at human alpha4beta2 nAChR expressed in HEK293 cells by calcium influx assay; type: functional, cell-based
Mus musculus [15] = experiment: Plasma concentration in DBA/2 mouse at 30 umol/kg, po after 4 hrs; type: ADME, organism-based; conditions: in vivo; how it was run: as §2
[16] = Octanol-water partition coefficient, log P of the compound; type: physicochemical

Chain of Neuronal acetylcholine receptor; alpha4/beta2 (P17787 whole entry): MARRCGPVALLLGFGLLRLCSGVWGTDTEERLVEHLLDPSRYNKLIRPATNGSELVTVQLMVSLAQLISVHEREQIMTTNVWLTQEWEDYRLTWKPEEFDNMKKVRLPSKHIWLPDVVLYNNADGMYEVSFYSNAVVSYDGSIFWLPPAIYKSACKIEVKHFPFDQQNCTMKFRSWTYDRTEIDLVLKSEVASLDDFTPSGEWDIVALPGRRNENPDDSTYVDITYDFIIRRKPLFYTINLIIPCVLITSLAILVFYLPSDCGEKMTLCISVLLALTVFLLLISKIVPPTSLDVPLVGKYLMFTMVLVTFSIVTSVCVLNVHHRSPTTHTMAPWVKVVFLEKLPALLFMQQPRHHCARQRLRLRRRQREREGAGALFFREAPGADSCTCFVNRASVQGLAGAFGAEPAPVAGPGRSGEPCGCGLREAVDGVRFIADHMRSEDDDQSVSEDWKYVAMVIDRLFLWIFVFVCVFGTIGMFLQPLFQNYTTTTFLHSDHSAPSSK
Chain of Neuronal acetylcholine receptor; alpha4/beta2 (P43681 whole entry): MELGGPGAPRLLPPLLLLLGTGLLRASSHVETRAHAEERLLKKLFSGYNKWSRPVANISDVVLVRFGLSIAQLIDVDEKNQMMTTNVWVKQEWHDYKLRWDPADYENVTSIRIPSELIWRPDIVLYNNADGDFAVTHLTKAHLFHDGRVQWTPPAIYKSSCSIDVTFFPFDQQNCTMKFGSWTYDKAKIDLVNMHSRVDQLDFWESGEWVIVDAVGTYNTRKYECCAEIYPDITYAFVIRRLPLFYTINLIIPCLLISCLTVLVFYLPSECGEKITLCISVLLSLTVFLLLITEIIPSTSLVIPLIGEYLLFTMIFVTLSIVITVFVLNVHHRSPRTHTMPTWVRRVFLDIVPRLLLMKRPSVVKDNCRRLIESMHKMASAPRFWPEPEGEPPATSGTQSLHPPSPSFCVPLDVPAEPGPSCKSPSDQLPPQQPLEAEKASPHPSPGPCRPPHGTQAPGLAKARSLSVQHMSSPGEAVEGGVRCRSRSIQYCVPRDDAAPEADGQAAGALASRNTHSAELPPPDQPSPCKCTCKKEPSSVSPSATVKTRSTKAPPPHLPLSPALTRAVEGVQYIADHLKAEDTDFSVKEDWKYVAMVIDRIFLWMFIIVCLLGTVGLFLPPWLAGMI
Chain of Neuronal acetylcholine receptor subunit alpha-7 (P36544 whole entry): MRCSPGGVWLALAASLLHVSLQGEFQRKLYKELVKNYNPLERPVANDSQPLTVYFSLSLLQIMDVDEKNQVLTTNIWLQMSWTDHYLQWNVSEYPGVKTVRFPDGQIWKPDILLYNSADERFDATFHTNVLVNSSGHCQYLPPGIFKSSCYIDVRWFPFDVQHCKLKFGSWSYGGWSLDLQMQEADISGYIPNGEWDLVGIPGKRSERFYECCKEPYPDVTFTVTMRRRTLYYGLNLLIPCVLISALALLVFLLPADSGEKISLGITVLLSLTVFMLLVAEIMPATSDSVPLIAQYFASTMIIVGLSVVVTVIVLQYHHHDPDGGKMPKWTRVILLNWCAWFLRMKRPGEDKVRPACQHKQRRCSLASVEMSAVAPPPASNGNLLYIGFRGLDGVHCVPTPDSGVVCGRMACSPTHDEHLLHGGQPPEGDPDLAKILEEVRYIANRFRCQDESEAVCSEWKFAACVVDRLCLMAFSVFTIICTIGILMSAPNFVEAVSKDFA
Chain of Acetylcholine receptor; alpha1/beta1/delta/gamma (P02708 whole entry): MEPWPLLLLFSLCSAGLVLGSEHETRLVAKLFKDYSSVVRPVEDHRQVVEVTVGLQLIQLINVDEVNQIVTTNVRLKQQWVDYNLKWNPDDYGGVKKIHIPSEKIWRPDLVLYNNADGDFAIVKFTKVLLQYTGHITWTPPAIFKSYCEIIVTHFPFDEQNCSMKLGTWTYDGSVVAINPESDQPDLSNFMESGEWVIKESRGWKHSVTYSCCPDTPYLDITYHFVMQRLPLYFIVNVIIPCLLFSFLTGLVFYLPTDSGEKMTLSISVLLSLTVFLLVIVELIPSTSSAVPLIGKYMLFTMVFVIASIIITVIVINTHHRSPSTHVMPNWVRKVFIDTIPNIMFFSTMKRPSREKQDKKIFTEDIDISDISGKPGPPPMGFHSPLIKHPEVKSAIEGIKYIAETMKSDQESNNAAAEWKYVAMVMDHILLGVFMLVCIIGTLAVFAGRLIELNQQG
Chain of Acetylcholine receptor; alpha1/beta1/delta/gamma (P07510 whole entry): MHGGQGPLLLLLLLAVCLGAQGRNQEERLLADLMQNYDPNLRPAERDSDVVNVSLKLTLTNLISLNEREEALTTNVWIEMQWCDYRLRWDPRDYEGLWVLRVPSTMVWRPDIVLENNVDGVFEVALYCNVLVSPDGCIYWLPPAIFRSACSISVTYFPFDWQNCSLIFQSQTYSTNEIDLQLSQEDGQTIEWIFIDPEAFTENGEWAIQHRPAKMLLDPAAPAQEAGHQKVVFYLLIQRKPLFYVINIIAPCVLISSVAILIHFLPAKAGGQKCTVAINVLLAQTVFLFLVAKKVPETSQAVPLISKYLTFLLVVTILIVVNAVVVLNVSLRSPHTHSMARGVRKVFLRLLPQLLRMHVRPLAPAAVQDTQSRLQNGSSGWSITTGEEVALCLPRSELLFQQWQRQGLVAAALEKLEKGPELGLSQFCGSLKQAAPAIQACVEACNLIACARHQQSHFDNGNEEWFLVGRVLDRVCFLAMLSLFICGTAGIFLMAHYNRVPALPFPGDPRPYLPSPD
Chain of Acetylcholine receptor; alpha1/beta1/delta/gamma (P11230 whole entry): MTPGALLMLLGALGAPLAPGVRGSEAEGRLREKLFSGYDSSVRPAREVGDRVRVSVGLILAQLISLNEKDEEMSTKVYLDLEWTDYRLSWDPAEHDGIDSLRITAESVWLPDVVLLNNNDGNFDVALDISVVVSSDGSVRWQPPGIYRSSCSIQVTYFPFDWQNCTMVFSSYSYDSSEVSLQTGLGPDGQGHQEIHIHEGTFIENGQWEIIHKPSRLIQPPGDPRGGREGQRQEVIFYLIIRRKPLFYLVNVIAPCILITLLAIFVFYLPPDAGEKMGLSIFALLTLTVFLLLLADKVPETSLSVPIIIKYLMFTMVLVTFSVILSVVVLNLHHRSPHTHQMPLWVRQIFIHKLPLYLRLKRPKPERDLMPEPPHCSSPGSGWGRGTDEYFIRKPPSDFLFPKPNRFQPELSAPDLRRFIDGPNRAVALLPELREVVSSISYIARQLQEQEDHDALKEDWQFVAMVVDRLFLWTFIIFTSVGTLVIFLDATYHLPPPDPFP
Chain of Acetylcholine receptor; alpha1/beta1/delta/gamma (Q07001 whole entry): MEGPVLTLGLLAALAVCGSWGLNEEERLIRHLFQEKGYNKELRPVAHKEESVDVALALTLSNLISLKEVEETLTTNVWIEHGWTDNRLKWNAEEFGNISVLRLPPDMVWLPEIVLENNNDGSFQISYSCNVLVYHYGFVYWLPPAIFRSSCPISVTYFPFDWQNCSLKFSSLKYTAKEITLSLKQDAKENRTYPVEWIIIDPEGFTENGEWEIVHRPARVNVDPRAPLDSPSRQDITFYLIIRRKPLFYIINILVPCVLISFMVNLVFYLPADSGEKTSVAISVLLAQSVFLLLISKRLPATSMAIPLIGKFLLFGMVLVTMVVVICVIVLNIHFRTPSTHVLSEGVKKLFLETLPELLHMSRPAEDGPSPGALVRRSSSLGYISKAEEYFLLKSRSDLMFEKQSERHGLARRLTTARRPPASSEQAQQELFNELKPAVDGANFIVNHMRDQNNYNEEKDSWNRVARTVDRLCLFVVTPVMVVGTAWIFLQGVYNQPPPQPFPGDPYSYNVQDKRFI
Chain of Neuronal acetylcholine receptor; alpha3/beta4 (P30926 whole entry): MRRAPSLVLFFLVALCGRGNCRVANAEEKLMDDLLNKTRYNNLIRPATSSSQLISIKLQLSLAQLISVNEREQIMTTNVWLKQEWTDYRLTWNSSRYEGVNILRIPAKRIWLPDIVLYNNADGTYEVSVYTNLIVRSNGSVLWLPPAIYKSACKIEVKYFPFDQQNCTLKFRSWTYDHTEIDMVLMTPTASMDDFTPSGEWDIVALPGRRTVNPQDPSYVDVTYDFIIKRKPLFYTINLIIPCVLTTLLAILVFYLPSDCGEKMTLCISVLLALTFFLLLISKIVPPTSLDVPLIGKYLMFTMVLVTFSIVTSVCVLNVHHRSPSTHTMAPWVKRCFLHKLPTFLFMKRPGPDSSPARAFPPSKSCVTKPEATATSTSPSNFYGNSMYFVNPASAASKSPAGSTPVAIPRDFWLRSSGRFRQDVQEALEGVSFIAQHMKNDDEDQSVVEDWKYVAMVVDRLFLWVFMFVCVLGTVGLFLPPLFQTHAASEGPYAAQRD
Chain of Neuronal acetylcholine receptor; alpha3/beta4 (P32297 whole entry): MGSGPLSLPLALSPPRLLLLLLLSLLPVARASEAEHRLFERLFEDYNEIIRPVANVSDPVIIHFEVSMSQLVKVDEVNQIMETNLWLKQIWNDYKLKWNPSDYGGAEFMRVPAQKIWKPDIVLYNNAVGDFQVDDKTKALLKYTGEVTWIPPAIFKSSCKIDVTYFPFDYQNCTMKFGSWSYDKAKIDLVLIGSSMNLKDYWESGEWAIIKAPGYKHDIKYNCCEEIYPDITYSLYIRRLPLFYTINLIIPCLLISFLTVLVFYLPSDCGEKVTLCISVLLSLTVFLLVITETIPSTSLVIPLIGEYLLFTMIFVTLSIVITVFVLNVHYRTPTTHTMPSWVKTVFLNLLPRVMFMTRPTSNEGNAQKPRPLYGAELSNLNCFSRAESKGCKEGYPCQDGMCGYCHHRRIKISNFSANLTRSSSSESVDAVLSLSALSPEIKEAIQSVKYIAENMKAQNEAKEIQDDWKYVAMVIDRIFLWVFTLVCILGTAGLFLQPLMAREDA

Row | Structure (SMILES) | EC50 [1] [µM] | Emax [1] [%] | further results
1 | COc1ccc([C@@H]2C[C@H](CN3CCCCC3)C(=O)N2C)cc1 (relative stereo) | 1.26 | 124 | –
2 | CN1C(=O)[C@@H](CN2CCCCC2)C[C@H]1c1ccc(-c2ccccc2F)cc1 (relative stereo) | 0.316 | 47 | –
3 | CN1C(=O)[C@@H](CN2CCCCC2)C[C@H]1c1ccc(C2CCCC2)cc1 (relative stereo) | 0.316 | 28 | –
4 | CN1C(=O)[C@@H](CN2CCCCCC2)C[C@H]1c1ccccc1Cl (relative stereo) | 2 | 82 | –
5 | COc1ccc(/C=C2\CCCN=C2c2cccnc2)c(OC)c1 [GTS-21] | 2 | 71 | –
6 | COc1cccc([C@@H]2C[C@H](CN3CCCC3)C(=O)N2C)c1 (relative stereo) | 7.94 | 80 | –
7 | O=C1NC[C@@]2(CN3CCC2CC3)O1 | 0.398 | 104 | –
8 | CN1C(=O)[C@@H](CN2CCCCC2)C[C@H]1c1cccc(Cl)c1 (relative stereo) | 1 | 102 | –
9 | CN1C(=O)[C@@H](CN2CCCCC2)C[C@H]1c1cnc(-c2ccccc2Cl)s1 (relative stereo) | 0.0251 | 89 | Ratio (Homo sapiens [2]): 14
10 | Cc1cc([C@@H]2C[C@H](CN3CCCCC3)C(=O)N2C)sc1-c1ccccc1Cl (relative stereo) | 0.631 | 81 | –
11 | CN1C(=O)[C@@H](CN2CCCCC2)C[C@H]1c1ccc(-c2ccccc2Cl)s1 (relative stereo) | 0.0316 | 79 | Ratio (Homo sapiens [2]): 26
12 | COc1cccc([C@@H]2C[C@H](CN3CCCCC3)C(=O)N2C)c1 (relative stereo) | 1.26 | 128 | –
13 | CN1C(=O)[C@@H](CN2CCCCC2)C[C@H]1c1ccccc1Cl | 0.794 | 89 | –
14 | Cc1ccc([C@@H]2C[C@H](CN3CCCCC3)C(=O)N2C)cc1 (relative stereo) | 0.631 | 114 | –
15 | CN1C(=O)[C@@H](CN2CCCCC2)C[C@H]1c1nc(-c2ccccc2Cl)cn1C (relative stereo) | 0.631 | 47 | –
16 | CN1C(=O)[C@@H](CN2CCCCC2)C[C@H]1c1ccc(Br)cc1 (relative stereo) | 0.631 | 89 | –
17 | Cc1ccccc1C#C[C@@H]1C[C@H](CN2CCCCC2)C(=O)N1C (relative stereo) | 0.0158 | 83 | Ratio (Homo sapiens [2]): 104
18 | CN1C(=O)[C@@H](CN2CCCCC2)C[C@H]1c1ccc(Cl)cc1 (relative stereo) | 1 | 110 | –
19 | Clc1ccc([C@@H]2C[C@H]3CC[C@@H]2N3)cn1 [(+)-EPIBATIDINE] | 0.0398 | 100 | –
20 | CN1C(=O)[C@@H](CN2CCCCC2)C[C@H]1c1ccc(-c2ccccc2)cc1 | 1.26 | 61 | –
21 | CN1C(=O)[C@@H](CN2CCCCC2)C[C@H]1c1ccc(C2CCCCC2)cc1 (relative stereo) | 0.316 | 60 | –
22 | CN1C(=O)[C@@H](CN2CCCCC2)C[C@H]1c1nc(-c2ccccc2Cl)c[nH]1 (relative stereo) | 1.26 | 61 | –
23 | CN1C(=O)[C@@H](CN2CCCCC2)C[C@H]1c1ccc(-c2ccccc2Cl)cc1 (relative stereo) | 0.126 | 62 | Ratio (Homo sapiens [2]): 3
24 | CN1C(=O)[C@@H](CN2CCCCC2)C[C@H]1C#Cc1ccc2occc2c1 (relative stereo) | 0.00794 | 90 | Ratio (Homo sapiens [3]): 660; hepatic extraction ratio [4]: 0.68; Drug uptake (Brain [5]): 3676 pmol/g; IC50 [6]: 0.794 µM; IC50 [7]: 100 µM; Cp (Mus musculus [8]): 1001 pmol/g; Ratio (Homo sapiens [9]): 17000; IC50 [10]: 100 µM; hepatic extraction ratio [11]: 0.67; Ratio (Homo sapiens [12]): 17000; Drug uptake (Brain [13]): 6533 pmol/g; IC50 [14]: 5.01 µM; Cp (Mus musculus [15]): 544 pmol/g; logP [16]: 3.9; Ratio (Homo sapiens [2]): 123
25 | CN1C(=O)[C@@H](CN2CCCCC2)C[C@H]1C#Cc1ccccc1Cl | 0.0251 | 89 | Ratio (Homo sapiens [2]): 52
26 | CN1CCC[C@H]1c1cccnc1 | – | 100 | –
27 | CN1C(=O)[C@@H](CN2CCCCC2)C[C@H]1C#Cc1ccc2c(ccn2C)c1 (relative stereo) | 0.00794 | 100 | Ratio (Homo sapiens [3]): 232; IC50 [6]: 1 µM; IC50 [7]: 3.98 µM; Ratio (Homo sapiens [9]): 3220; IC50 [10]: 25.1 µM; Ratio (Homo sapiens [12]): 431; IC50 [14]: 2 µM; Ratio (Homo sapiens [2]): 111
28 | COc1ccccc1[C@@H]1C[C@H](CN2CCCCC2)C(=O)N1C (relative stereo) | 1.26 | 107 | –
29 | CN1C(=O)[C@@H](CN2CCCCC2)C[C@H]1C#Cc1ccc2c(c1)CCO2 (relative stereo) | 0.00794 | 80 | Ratio (Homo sapiens [3]): 1260; IC50 [6]: 1 µM; IC50 [7]: 6.31 µM; Ratio (Homo sapiens [9]): 5390; IC50 [10]: 50.1 µM; Ratio (Homo sapiens [12]): 773; IC50 [14]: 10 µM; Ratio (Homo sapiens [2]): 154
